Results reported in ChEMBL document CHEMBL4433264, “Novel hydrophilic galactose-conjugated chlorin e6 derivatives for photodynamic therapy and fluorescence imaging” (Bioorg Med Chem Lett, 2019).

Legend:
[1] = Aqueous solubility of the compound by UV spectroscopy; assay type: physicochemical; conditions: buffer
[2] = Dark toxicity in human HeLa cells assessed as reduction in cell viability; assay type: cell-based
Procedure, shortened: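 HeLa cells were grown in DMEM/F12 with 10% FBS, without antibiotics, at 37 °C and 5% CO2, and exposed to compound without irradiation. Live cells were counted by fluorometric microculture cytotoxicity assay (FMCA), with 10 independent microcultures per concentration. Outliers were screened by Grubbs criterion, and IC50 was derived from concentration versus survival index (±SE).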

[3] = Potency index, ratio of IC50 for dark toxicity in human HeLa cells to IC50 for phototoxicity in human HeLa cells in presence of irradiation with LED light at 12 J/cm2; assay type: cell-based; conditions: read-out: Ratio IC50
Procedure, shortened: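 The index is dark IC50 divided by photoinduced IC50 in HeLa cells. Both IC50 values come from FMCA viability readings (10 microcultures per concentration, Grubbs outlier check, fit of concentration versus survival index). The phototoxicity arm used 660 nm LED irradiation at 12 J/cm2.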

[4] = Drug penetration in human HeLa cells at 10 uM measured after 40 mins by fluorescence microscopy; assay type: ADME, cell-based
Procedure, shortened: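 HeLa cells were incubated for 40 min with compound at 10 μM, alongside untreated cells. Uptake was judged by intracellular red fluorescence under fluorescence microscopy, paired with light micrographs of the same fields.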

HeLa = test: Phototoxicity in human HeLa cells assessed as reduction in cell viability in presence of irradiation with LED light at 12 J/cm2; assay type: functional, cell-based; conditions: light or radiation study
Procedure, shortened: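 HeLa cells were cultured in DMEM/F12 with 10% FBS, antibiotic-free, at 37 °C and 5% CO2. Compound-treated cells were irradiated with a 660 nm LED at 12 J/cm2. Viable cells were quantified by FMCA using 10 independent microcultures per concentration. Grubbs criterion removed artifacts before IC50 was calculated from concentration versus survival index (±SE).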

SMILES | solubility [1] | IC50 [2] [µM] | selectivity ratio [3] | Drug uptake [4] | IC50 (HeLa) [µM]
C=Cc1c(C)c2cc3nc(c(CC(=O)OC)c4[nH]c(cc5nc(cc1[nH]2)C(C)=C5CC)c(C)c4C(=O)NCCN(C[C@H]1OC(O)[C@H](O)[C@@H](O)[C@H]1O)C[C@H]1OC(O)[C@H](O)[C@@H](O)[C@H]1O)[C@@H](CCC(=O)O)[C@@H]3C (some centres undefined) | Soluble | 39 | 31 | Active | 1.24
C=Cc1c(C)c2cc3nc(c(CC(=O)OC)c4[nH]c(cc5nc(cc1[nH]2)C(C)=C5CC)c(C)c4C(=O)NCCN(C[C@H]1OC(O)[C@H](O)[C@@H](O)[C@H]1O)C[C@H]1OC(O)[C@H](O)[C@@H](O)[C@H]1O)[C@@H](CCC(=O)OC)[C@@H]3C (some centres undefined) | Soluble | 6.1 |  | Active | 1.11
C=Cc1c(C)c2cc3nc(c(CC(=O)OC)c4[nH]c(cc5nc(cc1[nH]2)C(C)=C5CC)c(C)c4C(=O)NCCN(C[C@H]1OC(O)[C@H](O)[C@@H](O)[C@H]1O)C[C@H]1OC(O)[C@H](O)[C@@H](O)[C@H]1O)[C@@H](CCC(=O)NCCN(C[C@H]1OC(O)[C@H](O)[C@@H](O)[C@H]1O)C[C@H]1OC(O)[C@H](O)[C@@H](O)[C@H]1O)[C@@H]3C (some centres undefined) | Soluble | 59.6 | 38 | Active | 1.57
